Source: ChEMBL document CHEMBL1143000, “Application of the phosphoramidate ProTide approach to 4'-azidouridine confers sub-micromolar potency versus hepatitis C virus on an inactive nucleoside” (J Med Chem, 2007)

Key:
Hepatitis C virus = test: Inhibition of HCV RNA replication in 2209-23 cells transfected with bicistronic HCV replicon; type: functional, Hepacivirus hominis
Outline: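 Huh-7-derived 2209-23 cells stably carry a bicistronic genotype 1b HCV replicon with a renilla luciferase reporter. Replication is read as luciferase signal. EC50 is the concentration that reduces HCV replication by 50%.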

[1] = Cytotoxicity against in 2209-23 cells by WST assay; type: cell-based; settings: human
Outline: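 Cell viability read by WST assay in 2209-23 replicon cells (Huh-7 derived, stably carrying a genotype 1b bicistronic HCV replicon). CC50 is the concentration that reduces cell viability by 50%.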

[2] = Inhibition of HCV NS5B570n-BK RNA polymerase; design: species or system Hepacivirus hominis
Outline: (§1)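 Recombinant HCV genotype 1b NS5B truncated at residue 570, from strain Con1 or strain BK. RNA synthesis was run primer-independently on HCV genome-derived cIRES RNA template. Read-out was incorporation of radiolabeled UMP into acid-insoluble RNA product.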

[3] = Inhibition of HCV NS5B570-Con1 RNA polymerase; design: species or system Hepacivirus hominis; outline: as §1

Question: Which EC50 (Hepatitis C virus; Hepatitis C virus) does the source give for `[N-]=[N+]=N[C@]1(COP(=O)(N[C@@H](Cc2ccccc2)C(=O)OCc2ccccc2)Oc2ccccc2)O[C@@H](n2ccc(=O)[nH]c2=O)[C@@H](O)[C@H]1O` (some centres not stated) here?
Answer: < 100 µM

Question: And the CC50 [1]?
Answer: > 100 µM

Question: With `[N-]=[N+]=N[C@]1(COP(=O)(O)OP(=O)(O)OP(=O)(O)O)O[C@@H](n2ccc(N)nc2=O)[C@@H](O)[C@H]1O` as the compound, how does the IC50 [2] read?
Answer: 0.29 µM

Question: What about the IC50 [3] of the same compound?
Answer: 0.32 µM

Question: Which EC50 (Hepatitis C virus; Hepatitis C virus) does the source give for `CCOC(=O)CN(C)P(=O)(OC[C@@]1(N=[N+]=[N-])O[C@@H](n2ccc(=O)[nH]c2=O)[C@@H](O)[C@H]1O)Oc1ccccc1` (some centres not stated) here?
Answer: > 100 µM

Question: What about the CC50 [1] of the same compound?
Answer: > 100 µM

Question: With `CC(C)OC(=O)[C@H](C)NP(=O)(OC[C@@]1(N=[N+]=[N-])O[C@@H](n2ccc(=O)[nH]c2=O)[C@@H](O)[C@H]1O)Oc1ccccc1` (some centres not stated) as the compound, how does the EC50 (Hepatitis C virus; Hepatitis C virus) read?
Answer: 0.77 µM

Question: And the CC50 [1]?
Answer: > 100 µM

Question: For `CCOC(=O)CCNP(=O)(OC[C@@]1(N=[N+]=[N-])O[C@@H](n2ccc(=O)[nH]c2=O)[C@@H](O)[C@H]1O)Oc1ccccc1` (some centres not stated), which EC50 (Hepatitis C virus; Hepatitis C virus) is on record?
Answer: > 100 µM

Question: And the CC50 [1]?
Answer: > 100 µM

Question: With `[N-]=[N+]=N[C@]1(COP(=O)(NC2(C(=O)OCc3ccccc3)CCCC2)Oc2ccccc2)O[C@@H](n2ccc(=O)[nH]c2=O)[C@@H](O)[C@H]1O` (some centres not stated) as the compound, how does the EC50 (Hepatitis C virus; Hepatitis C virus) read?
Answer: < 100 µM

Question: And the CC50 [1]?
Answer: > 100 µM

Question: For `CCOC(=O)C1(NP(=O)(OC[C@@]2(N=[N+]=[N-])O[C@@H](n3ccc(=O)[nH]c3=O)[C@@H](O)[C@H]2O)Oc2ccccc2)CCCC1` (some centres not stated), which EC50 (Hepatitis C virus; Hepatitis C virus) is on record?
Answer: > 100 µM

Question: What about the CC50 [1] of the same compound?
Answer: > 100 µM

Question: Which EC50 (Hepatitis C virus; Hepatitis C virus) does the source give for `CCOC(=O)[C@H](C)NP(=O)(OC[C@@]1(N=[N+]=[N-])O[C@@H](n2ccc(=O)[nH]c2=O)[C@@H](O)[C@H]1O)Oc1ccccc1` (some centres not stated) here?
Answer: 1.3 µM

Question: What about the CC50 [1] of the same compound?
Answer: > 100 µM

Question: With `C[C@H](NP(=O)(OC[C@@]1(N=[N+]=[N-])O[C@@H](n2ccc(=O)[nH]c2=O)[C@@H](O)[C@H]1O)Oc1cccc2ccccc12)C(=O)OCc1ccccc1` (some centres not stated) [listing 1 of 3 here] as the compound, how does the EC50 (Hepatitis C virus) read?
Answer: 0.39 µM

Question: Which EC50 (Hepatitis C virus; Hepatitis C virus) does the source give for `[N-]=[N+]=N[C@]1(COP(=O)(NCC(=O)OCc2ccccc2)Oc2ccccc2)O[C@@H](n2ccc(=O)[nH]c2=O)[C@@H](O)[C@H]1O` (some centres not stated) here?
Answer: 1.6 µM

Question: What about the CC50 [1] of the same compound?
Answer: > 100 µM

Question: For `COC(=O)[C@H](C)NP(=O)(OC[C@@]1(N=[N+]=[N-])O[C@@H](n2ccc(=O)[nH]c2=O)[C@@H](O)[C@H]1O)Oc1ccccc1` (some centres not stated), which EC50 (Hepatitis C virus; Hepatitis C virus) is on record?
Answer: 3.1 µM

Question: And the CC50 [1]?
Answer: > 100 µM

Question: What does the source list for `C[C@@H](NP(=O)(OC[C@@]1(N=[N+]=[N-])O[C@@H](n2ccc(=O)[nH]c2=O)[C@@H](O)[C@H]1O)Oc1ccccc1)C(=O)OCc1ccccc1` (some centres not stated)?
Answer: EC50 (Hepatitis C virus; Hepatitis C virus): 1.2 µM; CC50 [1]: > 100 µM

Question: With `C[C@H](NP(=O)(OC[C@@]1(N=[N+]=[N-])O[C@@H](n2ccc(=O)[nH]c2=O)[C@@H](O)[C@H]1O)Oc1cccc2ccccc12)C(=O)OCc1ccccc1` (some centres not stated) [listing 2 of 3 here] as the compound, how does the EC50 (Hepatitis C virus) read?
Answer: 0.22 µM

Question: Which EC50 (Hepatitis C virus; Hepatitis C virus) does the source give for `C[C@H](NP(=O)(OC[C@@]1(N=[N+]=[N-])O[C@@H](n2ccc(=O)[nH]c2=O)[C@@H](O)[C@H]1O)Oc1cccc2ccccc12)C(=O)OCc1ccccc1` (some centres not stated) [listing 3 of 3 here] here?
Answer: 0.43 µM

Question: What about the CC50 [1] of the same compound?
Answer: > 100 µM

Question: Which EC50 (Hepatitis C virus; Hepatitis C virus) does the source give for `C[C@H](NP(=O)(OC[C@@]1(N=[N+]=[N-])O[C@@H](n2ccc(=O)[nH]c2=O)[C@@H](O)[C@H]1O)Oc1ccccc1)C(=O)OC(C)(C)C` (some centres not stated) here?
Answer: 5.1 µM

Question: What about the CC50 [1] of the same compound?
Answer: > 100 µM

Question: For `CCOC(=O)[C@H](Cc1ccccc1)NP(=O)(OC[C@@]1(N=[N+]=[N-])O[C@@H](n2ccc(=O)[nH]c2=O)[C@@H](O)[C@H]1O)Oc1ccccc1` (some centres not stated), which EC50 (Hepatitis C virus; Hepatitis C virus) is on record?
Answer: 1.37 µM

Question: What about the CC50 [1] of the same compound?
Answer: > 100 µM

Question: For `CCOC(=O)[C@H](CCSC)NP(=O)(OC[C@@]1(N=[N+]=[N-])O[C@@H](n2ccc(=O)[nH]c2=O)[C@@H](O)[C@H]1O)Oc1ccccc1` (some centres not stated), which EC50 (Hepatitis C virus; Hepatitis C virus) is on record?
Answer: 14 µM

Question: And the CC50 [1]?
Answer: > 100 µM

Question: With `CCCCOC(=O)[C@H](C)NP(=O)(OC[C@@]1(N=[N+]=[N-])O[C@@H](n2ccc(=O)[nH]c2=O)[C@@H](O)[C@H]1O)Oc1ccccc1` (some centres not stated) as the compound, how does the EC50 (Hepatitis C virus; Hepatitis C virus) read?
Answer: 1.2 µM

Question: What about the CC50 [1] of the same compound?
Answer: > 100 µM

Question: For `[N-]=[N+]=N[C@]1(COP(=O)(O)OP(=O)(O)OP(=O)(O)O)O[C@@H](n2ccc(=O)[nH]c2=O)[C@@H](O)[C@H]1O`, which IC50 [2] is on record?
Answer: 0.23 µM

Question: And the IC50 [3]?
Answer: 0.22 µM

Question: Which EC50 (Hepatitis C virus; Hepatitis C virus) does the source give for `C[C@H](NP(=O)(OC[C@@]1(N=[N+]=[N-])O[C@@H](n2ccc(=O)[nH]c2=O)[C@@H](O)[C@H]1O)Oc1ccccc1)C(=O)OCc1ccccc1` (some centres not stated) here?
Answer: 0.61 µM

Question: And the CC50 [1]?
Answer: > 100 µM

Question: For `CCC(C)OC(=O)[C@H](C)NP(=O)(OC[C@@]1(N=[N+]=[N-])O[C@@H](n2ccc(=O)[nH]c2=O)[C@@H](O)[C@H]1O)Oc1ccccc1` (some centres not stated), which EC50 (Hepatitis C virus; Hepatitis C virus) is on record?
Answer: 0.63 µM

Question: What about the CC50 [1] of the same compound?
Answer: > 100 µM

Question: With `CCOC(=O)[C@@H]1CCCN1P(=O)(OC[C@@]1(N=[N+]=[N-])O[C@@H](n2ccc(=O)[nH]c2=O)[C@@H](O)[C@H]1O)Oc1ccccc1` (some centres not stated) as the compound, how does the EC50 (Hepatitis C virus; Hepatitis C virus) read?
Answer: 6 µM

Question: And the CC50 [1]?
Answer: > 100 µM

Question: Which results are given for `CCOC(=O)[C@H](CC(C)C)NP(=O)(OC[C@@]1(N=[N+]=[N-])O[C@@H](n2ccc(=O)[nH]c2=O)[C@@H](O)[C@H]1O)Oc1ccccc1` (some centres not stated)?
Answer: EC50 (Hepatitis C virus; Hepatitis C virus): 2.3 µM; CC50 [1]: > 100 µM

Question: Which EC50 (Hepatitis C virus; Hepatitis C virus) does the source give for `CCOC(=O)C(C)(C)NP(=O)(OC[C@@]1(N=[N+]=[N-])O[C@@H](n2ccc(=O)[nH]c2=O)[C@@H](O)[C@H]1O)Oc1ccccc1` (some centres not stated) here?
Answer: 10.3 µM

Question: What about the CC50 [1] of the same compound?
Answer: > 100 µM

Question: For `[N-]=[N+]=N[C@]1(CO)O[C@@H](n2ccc(=O)[nH]c2=O)[C@@H](O)[C@H]1O`, which EC50 (Hepatitis C virus; Hepatitis C virus) is on record?
Answer: > 100 µM

Question: What about the CC50 [1] of the same compound?
Answer: > 100 µM

Question: For `CC(C)(NP(=O)(OC[C@@]1(N=[N+]=[N-])O[C@@H](n2ccc(=O)[nH]c2=O)[C@@H](O)[C@H]1O)Oc1ccccc1)C(=O)OCc1ccccc1` (some centres not stated), which EC50 (Hepatitis C virus; Hepatitis C virus) is on record?
Answer: 3.4 µM

Question: What about the CC50 [1] of the same compound?
Answer: > 100 µM

Question: With `CC(C)[C@H](NP(=O)(OC[C@@]1(N=[N+]=[N-])O[C@@H](n2ccc(=O)[nH]c2=O)[C@@H](O)[C@H]1O)Oc1ccccc1)C(=O)OCc1ccccc1` (some centres not stated) as the compound, how does the EC50 (Hepatitis C virus; Hepatitis C virus) read?
Answer: < 100 µM

Question: What about the CC50 [1] of the same compound?
Answer: > 100 µM
